Measured values: ChEMBL document CHEMBL3763086, “Salicylanilide N-monosubstituted carbamates: Synthesis and in vitro antimicrobial activity” (2016)
Values after ≈ are worked out from the molar mass of the structure shown.

Assays:
Type in all cases: functional
[1] = test system: Trichophyton mentagrophytes; experiment: Antifungal activity against Trichophyton mentagrophytes 445 after 120 hrs by microbroth dilution method; conditions: Trichophyton mentagrophytes, 445, 120 h
Candida tropicalis [2] = experiment: Antifungal activity against Candida tropicalis 156 after 48 hrs by microbroth dilution method; conditions: Candida tropicalis, 156, 48 h
[3] = test system: Staphylococcus epidermidis; experiment: Antibacterial activity against Staphylococcus epidermidis H 6966/08 after 48 hrs by microbroth dilution method; conditions: H 6966/08, 48 h
Method in brief: (§1)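 Microbroth dilution modified per M07-A07 in Mueller-Hinton broth, pH 7.4 (±0.2). Inoculum in sterile water adjusted to 0.5 McFarland. MIC taken as growth reduction of at least 90% (IC90) versus control, read visually and at 540 nm after 24 and 48 h incubation in the dark.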

Staphylococcus aureus [4] = experiment: Antibacterial activity against methicillin-resistant Staphylococcus aureus H 5996/08 after 48 hrs by microbroth dilution method; conditions: H 5996/08, 48 h
Method in brief: (§2)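 Microdilution broth method modified after M07-A07 in Mueller-Hinton broth adjusted to pH 7.4 (±0.2). Inoculum prepared in sterile water to 0.5 McFarland (1.5 × 10^8 CFU/mL). MIC taken as growth reduction versus control (IC95 per table header), read visually and spectrophotometrically at 540 nm after 24 and 48 h incubation in the dark.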

Pichia kudriavzevii [5] = experiment: Antifungal activity against Candida krusei E28 after 48 hrs by microbroth dilution method; conditions: E28, 48 h
Staphylococcus aureus [6] = experiment: Antibacterial activity against methicillin-resistant Staphylococcus aureus H 5996/08 after 24 hrs by microbroth dilution method; conditions: H 5996/08, 24 h; method in brief: as §2
Trichosporon asahii [7] = experiment: Antifungal activity against Trichosporon asahii 1188 after 48 hrs by microbroth dilution method; conditions: Trichosporon asahii, 1188, 48 h
Enterococcus sp. [8] = experiment: Antibacterial activity against Enterococcus sp. J 14365/08 after 48 hrs by microbroth dilution method; conditions: J 14365/08, 48 h; method in brief: as §1
[9] = test system: Staphylococcus epidermidis; experiment: Antibacterial activity against Staphylococcus epidermidis H 6966/08 after 24 hrs by microbroth dilution method; conditions: H 6966/08, 24 h; method in brief: as §1
Nakaseomyces glabratus [10] = experiment: Antifungal activity against Candida glabrata 20/I after 48 hrs by microbroth dilution method
Staphylococcus aureus [11] = experiment: Antibacterial activity against Staphylococcus aureus CCM 4516/08 after 48 hrs by microbroth dilution method; conditions: CCM 4516/08, 48 h; method in brief: as §2
[12] = test system: Trichophyton mentagrophytes; experiment: Antifungal activity against Trichophyton mentagrophytes 445 after 72 hrs by microbroth dilution method; conditions: Trichophyton mentagrophytes, 445, 72 h
Enterococcus sp. [13] = experiment: Antibacterial activity against Enterococcus sp. J 14365/08 after 24 hrs by microbroth dilution method; conditions: J 14365/08, 24 h; method in brief: as §1
Lichtheimia corymbifera [14] = experiment: Antifungal activity against Absidia corymbifera 272 after 48 hrs by microbroth dilution method; conditions: Lichtheimia corymbifera, 272, 48 h
Candida albicans [15] = experiment: Antifungal activity against Candida albicans ATCC 44859 after 48 hrs by microbroth dilution method; conditions: ATCC 44859, 48 h
Klebsiella pneumoniae [16] = experiment: Antibacterial activity against Klebsiella pneumoniae D 11750/08 after 24 hrs by microbroth dilution method; conditions: D 11750/08, 24 h; method in brief: as §1
Pichia kudriavzevii [17] = experiment: Antifungal activity against Candida krusei E28 after 24 hrs by microbroth dilution method; conditions: E28, 24 h
Klebsiella pneumoniae [18] = experiment: Antibacterial activity against ESBL-positive Klebsiella pneumoniae J 14368/08 after 24 hrs by microbroth dilution method; conditions: J 14368/08, 24 h; method in brief: as §1
Escherichia coli [19] = experiment: Antibacterial activity against Escherichia coli CCM 4517 after 24 hrs by microbroth dilution method; conditions: CCM 4517, 24 h; method in brief: as §1
Candida tropicalis [20] = experiment: Antifungal activity against Candida tropicalis 156 after 24 hrs by microbroth dilution method; conditions: Candida tropicalis, 156, 24 h
Klebsiella pneumoniae [21] = experiment: Antibacterial activity against Klebsiella pneumoniae D 11750/08 after 48 hrs by microbroth dilution method; conditions: D 11750/08, 48 h; method in brief: as §1
Nakaseomyces glabratus [22] = experiment: Antifungal activity against Candida glabrata 20/I after 24 hrs by microbroth dilution method
Klebsiella pneumoniae [23] = experiment: Antibacterial activity against ESBL-positive Klebsiella pneumoniae J 14368/08 after 48 hrs by microbroth dilution method; conditions: J 14368/08, 48 h; method in brief: as §1
Lichtheimia corymbifera [24] = experiment: Antifungal activity against Absidia corymbifera 272 after 24 hrs by microbroth dilution method; conditions: Lichtheimia corymbifera, 272, 24 h
Staphylococcus aureus [25] = experiment: Antibacterial activity against Staphylococcus aureus CCM 4516/08 after 24 hrs by microbroth dilution method; conditions: CCM 4516/08, 24 h; method in brief: as §1
Candida albicans [26] = experiment: Antifungal activity against Candida albicans ATCC 44859 after 24 hrs by microbroth dilution method; conditions: ATCC 44859, 24 h
Trichosporon asahii [27] = experiment: Antifungal activity against Trichosporon asahii 1188 after 24 hrs by microbroth dilution method; conditions: Trichosporon asahii, 1188, 24 h
Escherichia coli [28] = experiment: Antibacterial activity against Escherichia coli CCM 4517 after 48 hrs by microbroth dilution method; conditions: CCM 4517, 48 h; method in brief: as §1

Structure (SMILES): O=C(NCCc1ccccc1)Oc1ccccc1C(=O)Nc1ccccc1
- MIC [1]: 62.5 µM (≈ 22.5 µg/mL)
- MIC (Candida tropicalis [2]): > 500 µM
- MIC [3]: 125 µM (≈ 45.1 µg/mL)
- MIC (Staphylococcus aureus [4]): 125 µM (≈ 45.1 µg/mL)
- MIC (Pichia kudriavzevii [5]): 125 µM (≈ 45.1 µg/mL)
- MIC (Staphylococcus aureus [6]): 125 µM (≈ 45.1 µg/mL)
- MIC (Trichosporon asahii [7]): > 500 µM
- MIC (Enterococcus sp. [8]): > 500 µM
- MIC [9]: 125 µM (≈ 45.1 µg/mL)
- MIC (Nakaseomyces glabratus [10]): 250 µM (≈ 90.1 µg/mL)
- MIC (Staphylococcus aureus [11]): 125 µM (≈ 45.1 µg/mL)
- MIC [12]: 62.5 µM (≈ 22.5 µg/mL)
- MIC (Enterococcus sp. [13]): > 500 µM
- MIC (Lichtheimia corymbifera [14]): > 500 µM
- MIC (Candida albicans [15]): > 500 µM
- MIC (Klebsiella pneumoniae [16]): > 500 µM
- MIC (Pichia kudriavzevii [17]): 125 µM (≈ 45.1 µg/mL)
- MIC (Klebsiella pneumoniae [18]): > 500 µM
- MIC (Escherichia coli [19]): > 500 µM
- MIC (Candida tropicalis [20]): > 500 µM
- MIC (Klebsiella pneumoniae [21]): > 500 µM
- MIC (Nakaseomyces glabratus [22]): 250 µM (≈ 90.1 µg/mL)
- MIC (Klebsiella pneumoniae [23]): > 500 µM
- MIC (Lichtheimia corymbifera [24]): > 500 µM
- MIC (Staphylococcus aureus [25]): 125 µM (≈ 45.1 µg/mL)
- MIC (Candida albicans [26]): > 500 µM
- MIC (Trichosporon asahii [27]): > 500 µM
- MIC (Escherichia coli [28]): > 500 µM

Structure (SMILES): O=C(NCCc1ccccc1)Oc1ccc(Cl)cc1C(=O)Nc1ccc(F)cc1
- MIC [1]: > 500 µM
- MIC (Candida tropicalis [2]): > 500 µM
- MIC [3]: 15.6 µM (≈ 6.45 µg/mL)
- MIC (Staphylococcus aureus [4]): 62.5 µM (≈ 25.8 µg/mL)
- MIC (Pichia kudriavzevii [5]): > 500 µM
- MIC (Staphylococcus aureus [6]): 15.6 µM (≈ 6.45 µg/mL)
- MIC (Trichosporon asahii [7]): > 500 µM
- MIC (Enterococcus sp. [8]): > 500 µM
- MIC [9]: 15.6 µM (≈ 6.45 µg/mL)
- MIC (Nakaseomyces glabratus [10]): > 500 µM
- MIC (Staphylococcus aureus [11]): 15.6 µM (≈ 6.45 µg/mL)
- MIC [12]: > 500 µM
- MIC (Enterococcus sp. [13]): > 500 µM
- MIC (Lichtheimia corymbifera [14]): > 500 µM
- MIC (Candida albicans [15]): > 500 µM
- MIC (Klebsiella pneumoniae [16]): > 500 µM
- MIC (Pichia kudriavzevii [17]): 125 µM (≈ 51.6 µg/mL)
- MIC (Klebsiella pneumoniae [18]): > 500 µM
- MIC (Escherichia coli [19]): > 500 µM
- MIC (Candida tropicalis [20]): > 500 µM
- MIC (Klebsiella pneumoniae [21]): > 500 µM
- MIC (Nakaseomyces glabratus [22]): 125 µM (≈ 51.6 µg/mL)
- MIC (Klebsiella pneumoniae [23]): > 500 µM
- MIC (Lichtheimia corymbifera [24]): > 500 µM
- MIC (Staphylococcus aureus [25]): 7.81 µM (≈ 3.22 µg/mL)
- MIC (Candida albicans [26]): 250 µM (≈ 103 µg/mL)
- MIC (Trichosporon asahii [27]): 125 µM (≈ 51.6 µg/mL)
- MIC (Escherichia coli [28]): > 500 µM

Structure (SMILES): C[C@@H]1[C@H](O)[C@@H](C)/C=C/C=C/C=C/C=C/C=C/C=C/C=C/[C@H](O[C@@H]2O[C@H](C)[C@@H](O)[C@H](N)[C@@H]2O)C[C@@H]2O[C@](O)(C[C@@H](O)C[C@@H](O)[C@H](O)CC[C@@H](O)C[C@@H](O)CC(=O)O[C@H]1C)C[C@H](O)[C@H]2C(=O)O [AMPHOTERICIN B]
- MIC [1]: 1.95 µM (≈ 1.8 µg/mL)
- MIC (Candida tropicalis [2]): 1.95 µM (≈ 1.8 µg/mL)
- MIC (Pichia kudriavzevii [5]): 1.95 µM (≈ 1.8 µg/mL)
- MIC (Trichosporon asahii [7]): 0.98 µM (≈ 0.906 µg/mL)
- MIC (Nakaseomyces glabratus [10]): 1.95 µM (≈ 1.8 µg/mL)
- MIC [12]: 1.95 µM (≈ 1.8 µg/mL)
- MIC (Lichtheimia corymbifera [14]): 7.81 µM (≈ 7.22 µg/mL)
- MIC (Candida albicans [15]): 0.49 µM (≈ 0.453 µg/mL)
- MIC (Pichia kudriavzevii [17]): 1.95 µM (≈ 1.8 µg/mL)
- MIC (Candida tropicalis [20]): 1.95 µM (≈ 1.8 µg/mL)
- MIC (Nakaseomyces glabratus [22]): 0.98 µM (≈ 0.906 µg/mL)
- MIC (Lichtheimia corymbifera [24]): 7.81 µM (≈ 7.22 µg/mL)
- MIC (Candida albicans [26]): 0.12 µM (≈ 0.111 µg/mL)
- MIC (Trichosporon asahii [27]): 0.49 µM (≈ 0.453 µg/mL)

Structure (SMILES): OC(Cn1cncn1)(Cn1cncn1)c1ccc(F)cc1F [FLUCONAZOLE]
- MIC [1]: 125 µM (≈ 38.3 µg/mL)
- MIC (Candida tropicalis [2]): > 500 µM
- MIC (Pichia kudriavzevii [5]): 250 µM (≈ 76.6 µg/mL)
- MIC (Trichosporon asahii [7]): 500 µM (≈ 153 µg/mL)
- MIC (Nakaseomyces glabratus [10]): 500 µM (≈ 153 µg/mL)
- MIC [12]: 7.81 µM (≈ 2.39 µg/mL)
- MIC (Lichtheimia corymbifera [14]): > 500 µM
- MIC (Candida albicans [15]): 0.24 µM (≈ 0.0735 µg/mL)
- MIC (Pichia kudriavzevii [17]): 125 µM (≈ 38.3 µg/mL)
- MIC (Candida tropicalis [20]): > 500 µM
- MIC (Nakaseomyces glabratus [22]): 31.2 µM (≈ 9.57 µg/mL)
- MIC (Lichtheimia corymbifera [24]): > 500 µM
- MIC (Candida albicans [26]): 0.24 µM (≈ 0.0735 µg/mL)
- MIC (Trichosporon asahii [27]): 250 µM (≈ 76.6 µg/mL)

Structure (SMILES): CC1(C)S[C@@H]2[C@H](NC(=O)Cc3ccccc3)C(=O)N2[C@H]1C(=O)O [PENICILLIN G]
- MIC [3]: 250 µM (≈ 83.6 µg/mL)
- MIC (Staphylococcus aureus [4]): 125 µM (≈ 41.8 µg/mL)
- MIC (Staphylococcus aureus [6]): 62.5 µM (≈ 20.9 µg/mL)
- MIC (Enterococcus sp. [8]): 15.6 µM (≈ 5.22 µg/mL)
- MIC [9]: 250 µM (≈ 83.6 µg/mL)
- MIC (Staphylococcus aureus [11]): 0.98 µM (≈ 0.328 µg/mL)
- MIC (Enterococcus sp. [13]): 7.81 µM (≈ 2.61 µg/mL)
- MIC (Klebsiella pneumoniae [16]): 500 µM (≈ 167 µg/mL)
- MIC (Klebsiella pneumoniae [18]): > 500 µM
- MIC (Escherichia coli [19]): 125 µM (≈ 41.8 µg/mL)
- MIC (Klebsiella pneumoniae [21]): 500 µM (≈ 167 µg/mL)
- MIC (Klebsiella pneumoniae [23]): > 500 µM
- MIC (Staphylococcus aureus [25]): 0.98 µM (≈ 0.328 µg/mL)
- MIC (Escherichia coli [28]): 125 µM (≈ 41.8 µg/mL)
